Results published in ChEMBL document CHEMBL1138515, “Synthesis and biological characterization of B-ring amino analogues of potent benzothiadiazine hepatitis C virus polymerase inhibitors” (J Med Chem, 2009).

How the values were obtained:
[1] = Inhibition of HCV1a H77 NS5B assessed as [3H]UTP incorporation into RNA by scintillation counting; set-up: species or system Hepatitis C virus (isolate H77)
Procedure, shortened: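 Two-fold serial inhibitor dilutions were preincubated for 15 min at room temperature with NS5B (genotype 1a H77 or genotype 1b BK, 20-50 nM) in 20 mM Tris-Cl pH 7.4, 2 mM MnCl₂, 1 mM DTT, 1 mM EDTA and 60-125 µM GTP. Reactions were started with 20 µM CTP, 20 µM ATP, 1 µM ³H-UTP, 5 nM template RNA and RNase inhibitor, then run 2-4 h at room temperature.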

[2] = system: Hepatitis C virus; assay: Antiviral activity against HCV1a H77 assessed as inhibition of viral replication by cell-based replicon assay; type: functional, organism-based, Hepacivirus hominis; settings: genotype 1a H77
Procedure, shortened: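 Stable luciferase-reporter subgenomic replicon Huh-7 lines (1a H77; 1b Con1) were seeded at 5000 cells/well in DMEM with 5% FBS. The next day an eight-point half-log dilution series was added from DMSO stocks. After 3 days the cells were lysed, luciferin was added and luminescence was read. EC₅₀ came from percent inhibition of replication at each concentration.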

[3] = AUC (0 to infinity) in Sprague-Dawley rat at 5 mg/kg, po; type: ADME, organism-based; set-up: time infinity, dose 5 mg/kg, route oral; settings: plasma
Procedure, shortened: (§1)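 Overnight-fasted Sprague-Dawley rats (n = 3) received a single 5 mg/kg iv or oral dose in DMSO/PEG400 (1:9, v/v). Mean concentrations were fitted multiexponentially. AUC₀₋ₜ was calculated by linear trapezoidal rule and extrapolated to infinity using Cₜ divided by the terminal rate constant.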

[4] = Oral bioavailability in Sprague-Dawley rat at 5 mg/kg; type: ADME, organism-based; settings: in vivo; procedure, shortened: as §1
[5] = Cmax in Sprague-Dawley rat at 5 mg/kg, po; type: ADME, organism-based; set-up: dose 5 mg/kg, route oral; settings: in vivo; procedure, shortened: as §1
[6] = Clearance in Sprague-Dawley rat at 5 mg/kg, iv; type: ADME, organism-based; set-up: dose 5 mg/kg, route intravenous; settings: in vivo; procedure, shortened: as §1
[7] = Half life in Sprague-Dawley rat at 5 mg/kg, iv; type: ADME, organism-based; set-up: dose 5 mg/kg, route intravenous; settings: in vivo; procedure, shortened: as §1

| SMILES | IC50 [1] [nM] | EC50 [2] [nM] | AUC(0-inf) [3] [ng·h/mL] | bioavailability [4] [%] | Cmax [5] [ng/mL] | clearance [6] [mL/min/kg] | half-life [7] [h] |
| --- | --- | --- | --- | --- | --- | --- | --- |
| CC(C)(C)CCC1(NCc2ccc(OCc3ccccc3)cc2)C(=O)C(C2=NS(=O)(=O)c3cc(NS(C)(=O)=O)ccc3N2)=C(O)c2ccccc21 (configuration not stated) | 27 | 118 | – | – | – | – | – |
| COC(=O)NC1(CCC(C)C)C(=O)C(C2=NS(=O)(=O)c3cc(NS(C)(=O)=O)ccc3N2)=C(O)c2ccccc21 (configuration not stated) | 25 | 210 | – | – | – | – | – |
| CON(C(C)=O)C1(CCC(C)C)C(=O)C(C2=NS(=O)(=O)c3cc(NS(C)(=O)=O)ccc3N2)=C(O)c2ccccc21 (configuration not stated) | 83 | – | – | – | – | – | – |
| Cn1ccnc1CNC1(CCC(C)(C)C)C(=O)C(C2=NS(=O)(=O)c3cc(NS(C)(=O)=O)ccc3N2)=C(O)c2ccccc21 (configuration not stated) | 9 | 29 | – | – | – | – | – |
| CC(C)(C)CCC1(NCc2cccnc2)C(=O)C(C2=NS(=O)(=O)c3cc(NS(C)(=O)=O)ccc3N2)=C(O)c2ccccc21 (configuration not stated) | 10 | 15 | – | – | – | – | – |
| CC(C)(C)CCC1(NCc2ccc(C#N)cc2)C(=O)C(C2=NS(=O)(=O)c3cc(NS(C)(=O)=O)ccc3N2)=C(O)c2ccccc21 (configuration not stated) | 13 | 17 | – | – | – | – | – |
| CC(C)(C)CCC1(NCc2ccco2)C(=O)C(C2=NS(=O)(=O)c3cc(NS(C)(=O)=O)ccc3N2)=C(O)c2ccccc21 (configuration not stated) | 12 | 10 | – | – | – | – | – |
| COc1ccccc1CNC1(CCC(C)(C)C)C(=O)C(C2=NS(=O)(=O)c3cc(NS(C)(=O)=O)ccc3N2)=C(O)c2ccccc21 (configuration not stated) | 15 | 6 | 1600 | 48 | 400 | 25 | 3.2 |
| COc1cccc(CNC2(CCC(C)(C)C)C(=O)C(C3=NS(=O)(=O)c4cc(NS(C)(=O)=O)ccc4N3)=C(O)c3ccccc32)c1 (configuration not stated) | 13 | 20 | – | – | – | – | – |
| Cc1cccc(CNC2(CCC(C)(C)C)C(=O)C(C3=NS(=O)(=O)c4cc(NS(C)(=O)=O)ccc4N3)=C(O)c3ccccc32)n1 (configuration not stated) | 15 | 13 | 1340 | 33.8 | 150 | 28.3 | 1 |
| CC(C)(C)CCC1(NCc2ccccc2N)C(=O)C(C2=NS(=O)(=O)c3cc(NS(C)(=O)=O)ccc3N2)=C(O)c2ccccc21 (configuration not stated) | 17 | 8 | 410 | 8.9 | 80 | 20 | 2.2 |
| CC(C)(C)CCC1(NCc2ccccc2)C(=O)C(C2=NS(=O)(=O)c3cc(NS(C)(=O)=O)ccc3N2)=C(O)c2ccccc21 (configuration not stated) | 17 | 10 | – | – | – | – | – |
| CC(C)CC[C@@]1(N)C(=O)C(C2=NS(=O)(=O)c3cc(NS(C)(=O)=O)ccc3N2)=C(O)c2ccccc21 | 4 | 37 | – | 0 | – | 35.3 | 0.3 |
| Cc1cc(CNC2(CCC(C)(C)C)C(=O)C(C3=NS(=O)(=O)c4cc(NS(C)(=O)=O)ccc4N3)=C(O)c3ccccc32)n(C)n1 (configuration not stated) | 5 | 15 | – | – | – | – | – |
| COc1ccc(CNC2(CCC(C)(C)C)C(=O)C(C3=NS(=O)(=O)c4cc(NS(C)(=O)=O)ccc4N3)=C(O)c3ccccc32)cc1 (configuration not stated) | 13 | 13 | – | – | – | – | – |
| CC(C)(C)CCC1(NCc2ccccc2C(F)(F)F)C(=O)C(C2=NS(=O)(=O)c3cc(NS(C)(=O)=O)ccc3N2)=C(O)c2ccccc21 (configuration not stated) | 33 | 35 | – | – | – | – | – |
| Cc1cc(C)c(CNC2(CCC(C)(C)C)C(=O)C(C3=NS(=O)(=O)c4cc(NS(C)(=O)=O)ccc4N3)=C(O)c3ccccc32)c(C)c1 (configuration not stated) | 33 | 60 | – | – | – | – | – |
| CC(C)CCC1(NC(=O)c2ccccc2)C(=O)C(C2=NS(=O)(=O)c3cc(NS(C)(=O)=O)ccc3N2)=C(O)c2ccccc21 (configuration not stated) | 108 | – | – | – | – | – | – |
